# Assay results gathered from unrelated publications.
# Each line is one published result; the experiments were not run side by side.
# Target: Serine/threonine-protein kinase Nek1 (NEK1, Homo sapiens, UniProt Q96PY6)
# One construct used (Q96PY6 1-1258): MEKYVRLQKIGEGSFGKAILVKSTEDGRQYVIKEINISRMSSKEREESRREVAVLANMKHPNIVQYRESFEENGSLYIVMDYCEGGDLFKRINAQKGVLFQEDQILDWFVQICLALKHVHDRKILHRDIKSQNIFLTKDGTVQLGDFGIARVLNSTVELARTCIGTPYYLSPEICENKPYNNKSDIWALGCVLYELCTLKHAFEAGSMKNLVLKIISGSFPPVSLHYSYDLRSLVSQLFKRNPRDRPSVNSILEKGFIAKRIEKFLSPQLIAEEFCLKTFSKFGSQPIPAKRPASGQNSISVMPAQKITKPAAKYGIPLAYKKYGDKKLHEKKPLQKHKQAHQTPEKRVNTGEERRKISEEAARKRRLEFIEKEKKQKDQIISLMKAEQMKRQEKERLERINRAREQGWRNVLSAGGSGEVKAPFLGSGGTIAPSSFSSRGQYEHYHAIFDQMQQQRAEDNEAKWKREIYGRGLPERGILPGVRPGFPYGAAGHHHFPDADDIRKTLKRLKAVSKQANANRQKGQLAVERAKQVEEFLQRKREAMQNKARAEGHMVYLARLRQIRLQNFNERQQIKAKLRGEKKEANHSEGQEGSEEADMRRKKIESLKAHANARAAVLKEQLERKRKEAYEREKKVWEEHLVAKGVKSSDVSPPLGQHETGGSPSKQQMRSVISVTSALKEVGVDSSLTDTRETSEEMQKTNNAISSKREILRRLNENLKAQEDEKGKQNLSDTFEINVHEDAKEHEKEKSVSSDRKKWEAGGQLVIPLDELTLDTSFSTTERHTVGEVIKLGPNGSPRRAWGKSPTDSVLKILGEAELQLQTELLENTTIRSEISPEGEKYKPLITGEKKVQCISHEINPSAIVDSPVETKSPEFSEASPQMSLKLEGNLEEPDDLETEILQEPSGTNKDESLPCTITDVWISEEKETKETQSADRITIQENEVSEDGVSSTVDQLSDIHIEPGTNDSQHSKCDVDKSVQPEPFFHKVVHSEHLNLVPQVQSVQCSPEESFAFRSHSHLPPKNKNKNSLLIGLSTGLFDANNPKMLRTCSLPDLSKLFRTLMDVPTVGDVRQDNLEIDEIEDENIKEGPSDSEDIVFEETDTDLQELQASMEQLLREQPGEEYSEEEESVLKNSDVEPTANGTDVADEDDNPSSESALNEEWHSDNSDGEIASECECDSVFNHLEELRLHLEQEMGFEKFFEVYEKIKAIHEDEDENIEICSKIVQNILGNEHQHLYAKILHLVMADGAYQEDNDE
Structure (SMILES),observed,method,concentration,remaining binding [%]
CS(=O)(=O)NCC[C@H](NC(=O)c1cncc2c1cnn2-c1ccc(F)cc1)c1ccnc(S(C)(=O)=O)c1,cell-free assay,competition with immobilised ligand,1 µM,45
c1cncc(-c2cccc(Nc3nccc(NC4CCCCC4)n3)c2)c1,binding,competition with immobilised ligand,10 µM,91
N[C@@H]1CCN(c2nccc(-c3cnn4ncccc34)n2)C1,binding,,1 µM,100
O=C(O)c1cc(-c2ccc(C3CCNCC3)cc2)c2ccc(-c3ccc(C(F)(F)F)cc3)cc2c1,cell-free assay,competition with immobilised ligand,1 µM,100
FC(F)(F)Oc1cccc(-c2cnc3ccc(-c4ccncc4)nn23)c1,cell-free assay,competition with immobilised ligand,5 µM,78
F[C@@H]1CCN(c2nccc(-c3cnn4ncccc34)n2)C1,binding,,1 µM,100
Cc1cnc(Nc2ccc(C(=O)N3CCC(N4CCCC4)CC3)cc2)nc1-c1cc2ccccc2s1,binding,competition with immobilised ligand,1 µM,18
NS(=O)(=O)c1cc(NC(=O)C2(c3ccccc3Cl)CC2)ccc1Oc1cccc(Cl)c1,cell-free assay,competition with immobilised ligand,1 µM,100
Cc1cnn2ncc(-c3ccnc(N(C)C)n3)c2c1,binding,,1 µM,100
O=C(Nc1c[nH]nc1C(=O)NC1CCNCC1)c1cc(F)cc(F)c1,binding,competition with immobilised ligand,1 µM,100
C[C@@H]1CCN(c2nccc(-c3cnn4ncccc34)n2)C1,binding,,1 µM,100
COc1cnc(Nc2cccc(S(N)(=O)=O)c2)nc1N1CCN(c2ccccc2)CC1,binding,competition with immobilised ligand,1 µM,92
Cn1nc(C(=O)NCc2ccc(C(=O)O)cc2)cc1-c1ccc2[nH]ccc2c1,cell-free assay,competition with immobilised ligand,0.1 µM,100
CCN1CCN(Cc2ccc(C(=O)Nc3ccc(C)c(Oc4ccc5c(c4)CC(=O)N5)c3)cc2C(F)(F)F)CC1,binding,competition with immobilised ligand,1 µM,100
CN(CCCC(F)(F)F)c1nccc(-c2cnn3ncccc23)n1,binding,,1 µM,100
O=C(N[C@H]1CCCCC/C=C\C2C[C@@]2(C(=O)O)NC(=O)[C@@H]2C[C@@H](Oc3ccncc3)CN2C1=O)OC1CCCC1 (stereo partly shown),binding,competition with immobilised ligand,1 µM,100
CN(C)c1nccc(-c2cnc3ncccn23)n1,binding,,1 µM,100
O=C(NCc1ncc(C(F)(F)F)cc1Cl)c1ccc2c(c1)C1(CCS(=O)(=O)CC1)[C@H](C1CC1)N2S(=O)(=O)c1ccc(F)cc1,cell-free assay,competition with immobilised ligand,1 µM,100
O=C(c1ccc(Nc2ncc(Cl)c(-c3cc4ccccc4s3)n2)cc1)N1CCC(N2CCCC2)CC1,binding,competition with immobilised ligand,1 µM,27
CN(c1ccnc(CNc2nc(Nc3ccc4c(c3)CC(=O)N4)ncc2C(F)(F)F)n1)S(C)(=O)=O,cell-free assay,competition with immobilised ligand,1 µM,51
CN(c1nccc(-c2cnn3ncccc23)n1)C1CC1,binding,,1 µM,100
O=C(c1ccc(Nc2nccc(-c3cc4ccccc4s3)n2)cc1)N1CCC(N2CCCC2)CC1,binding,competition with immobilised ligand,1 µM,31
